# Rows were chosen to be rich in hits. Some 2.5% of all compounds tested hit in one or more screens of this group.
# E-selectin induc – induces E-selectin expression in human endothelial cells; HUVEC E-selectin immunofluorescence imaging; normalized: neutral wells 0, TNF-alpha wells 100; actives 0.37% (n = 260,000); activation, % at 7.58 µM; P16581;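 active = mean E-selectin-positive cell signal at least 10% of the positive control, reached in at least 60% of replicates, without over 20% cell loss; inconclusive = no rule given, readout overlaps actives, possibly toxicity-flagged; inactive = the rest, including those meeting only one limit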
#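 Read-out: % PE-positive cells | Test system: HUVEC | Doses: One compound dose added by pin transfer | Buffer or medium: EGM-2 over gelatin coat | Signal: Immunofluorescence imaging | Benchmarks: TNF-alpha, DMSO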
# ERAP1 HTS inh – blocks human ERAP1 aminopeptidase activity; recombinant ERAP1, Leu-AMC fluorescence, 60 min; Q9NZ08; inhibition, % at 10.7 µM; actives 0.15% (n = 340,000);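 active = mean replicate inhibition of at least 30%, or all replicates individually reaching that 30% level; inactive = mean below 30% and not every replicate reaching it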;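 note: 0% = neutral control wells and 100% = L-leucinethiol positive control wells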
# SIRT5 inh – inhibitors of human sirtuin-5 desuccinylase. Purified SirT5, succinyl-peptide AMC, trypsin-coupled fluorescence. inhibition, % at 15 µM. actives 1.1% (n = 330,000); in the data active = inhibition above about 15%; inconclusive = no clear call, values can overlap the other calls
# DENV2 CPE – protects cells from dengue virus 2 cytopathic effect; DENV2-infected cells, cytopathic effect rescue, plate reader; CPE inhibition, % at 9.99 µM; actives 1.7% (n = 350,000); in the data active = CPE inhibition above about 20%, passing the limit was not always enough; inconclusive = no clear call, values can overlap the other calls; tested in BHK-21 cells;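 note: 0% = median of neutral control wells and 100% = median of positive control wells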
# PglD DTNB – PglD (C. jejuni) enzyme inhibition; purified PglD enzyme, DTNB colorimetric CoA detection; inhibition, % at 12.5 µM; actives 0.098% (n = 360,000); AID 602405; in the data active = inhibition above about 16%, passing the limit was not always enough; inconclusive = no clear call, values can overlap the other calls
# PglD confirm – blocks Campylobacter jejuni PglD acetyltransferase activity; shares compounds with PglD DTNB; Purified C. jejuni PglD, DTNB absorbance 412 nm; inhibition, % at 20 µM; 320 tested, under 10 active; AID 743156;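 active = mean inhibition across replicates of at least 20% with every single replicate also at 20% or more; inconclusive = mean inhibition at least 20% but some replicate falls below 20%; inactive = mean inhibition under 20% and not all replicates reach it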;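 note: initial rate of CoA release by acetyl transfer from AcCoA to the UDP-4-amino sugar; 0% = median of neutral control wells and 100% = median of positive control wells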
# Numbers without * were called inactive; ? = inconclusive; · = not tested or not shown.
SMILES,E-selectin induc,ERAP1 HTS inh,SIRT5 inh,DENV2 CPE,PglD DTNB,PglD confirm
CC(C)(C)NC(=O)Cn1c(SCC(=O)N2CCCCCC2)nc2ccccc21,·,·,·,·,0,·
CCc1nc2ccc(C(=O)NCCCn3ccnc3)cn2c1N(C)Cc1cccs1,0,4,-3,?,20*,-5
CC1=C(C(=O)OCc2ccccc2)C(/C=C/c2ccccc2)NC(=S)N1 (stereo not drawn),·,·,·,·,21*,-1
Cc1ccc(O)c(NC(=O)CN(C)S(=O)(=O)c2ccc(Cl)cc2)c1,0,0,-3,?,30*,5
C[C@H](NC(=O)C[C@@H]1CC[C@@H]2[C@H](COc3ccc(NS(=O)(=O)c4ccc(Cl)cc4)cc3C(=O)N2C)O1)c1ccccc1,0,-1,0,-5,-2,·
COc1ccc(NC(=O)Nc2cccc3c2O[C@H](CN(C)S(=O)(=O)c2ccccc2)[C@@H](C)CN([C@H](C)CO)C3=O)cc1,-1,-2,1,-4,4,·
O=C(Nc1cc(=O)[nH]c2ncnn12)c1ccco1,·,-1,12,0,1,·
Cc1ccc(OCC(=O)NNC(=S)NC(=O)c2ccc(Br)o2)c(C)c1,0,-1,1,16,0,·
CS(=O)(=O)N1CCc2cc(C(=O)N3CCN(c4ccc(F)cc4)CC3)ccc21,·,3,-1,5,2,·
C[C@@H]1CCCCO[C@@H](CN(C)S(=O)(=O)c2ccc(Cl)cc2)[C@@H](C)CN([C@@H](C)CO)C(=O)c2cc(NS(=O)(=O)c3ccccc3)ccc2O1,10,0,13,-6,·,·
COC(=O)c1c(C(=O)OC)c(C)n(Cc2cccnc2)c1C,·,·,·,·,31*,-2
CC1=C(C)CS(=O)N(S(=O)(=O)c2ccc(Cl)cc2)C1 (stereo not drawn),·,·,·,·,23*,0
O=C(Nc1ccc(Cl)cc1C(=O)NCc1cccnc1)c1ccc(Cl)cc1Cl,0,-3,-5,0,2,·
N#CC1=C(N)Oc2cc(N)ccc2C1c1cccc(F)c1 (stereo not drawn),1,-1,-3,11,72*,1

# From PubChem BioAssay
